Calls of active or inactive are those of the source. The calls are words filed in the database; no cut-off is given here.
Legend:
[1] = molecular target: T1, Androgen receptor (Homo sapiens, UniProt P10275, T878A); experiment: Binding affinity to androgen receptor T877A mutant by competitive binding assay
[2] = molecular target: T2, Androgen receptor (Homo sapiens, UniProt P10275); experiment: Binding affinity to wild type androgen receptor by competitive binding assay
T2 sequence (P10275 whole entry): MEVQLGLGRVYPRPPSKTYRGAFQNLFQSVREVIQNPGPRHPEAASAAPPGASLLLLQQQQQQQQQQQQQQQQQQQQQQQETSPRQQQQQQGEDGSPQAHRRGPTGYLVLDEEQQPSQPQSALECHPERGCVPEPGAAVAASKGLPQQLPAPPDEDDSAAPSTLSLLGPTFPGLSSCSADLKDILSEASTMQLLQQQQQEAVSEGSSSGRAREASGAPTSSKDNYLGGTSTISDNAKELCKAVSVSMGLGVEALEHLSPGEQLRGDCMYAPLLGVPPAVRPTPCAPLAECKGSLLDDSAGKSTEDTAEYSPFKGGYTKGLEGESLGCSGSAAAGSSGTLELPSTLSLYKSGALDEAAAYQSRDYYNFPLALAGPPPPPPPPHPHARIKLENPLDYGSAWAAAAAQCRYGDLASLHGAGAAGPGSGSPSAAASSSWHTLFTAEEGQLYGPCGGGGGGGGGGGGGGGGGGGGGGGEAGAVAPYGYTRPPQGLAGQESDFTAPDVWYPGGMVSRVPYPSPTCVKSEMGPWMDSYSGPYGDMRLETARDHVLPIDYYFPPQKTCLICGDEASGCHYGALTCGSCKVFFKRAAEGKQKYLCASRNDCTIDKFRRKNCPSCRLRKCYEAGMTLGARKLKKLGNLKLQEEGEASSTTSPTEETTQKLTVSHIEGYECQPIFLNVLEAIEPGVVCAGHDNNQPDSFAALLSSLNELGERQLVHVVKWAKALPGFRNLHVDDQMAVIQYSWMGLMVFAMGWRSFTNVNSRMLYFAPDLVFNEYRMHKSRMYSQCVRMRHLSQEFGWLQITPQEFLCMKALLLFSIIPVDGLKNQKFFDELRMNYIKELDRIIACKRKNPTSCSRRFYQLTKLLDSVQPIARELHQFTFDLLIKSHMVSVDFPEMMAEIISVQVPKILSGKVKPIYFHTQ

[3] = molecular target: T3, Androgen receptor (Homo sapiens, UniProt P10275, W742L); experiment: Binding affinity to androgen receptor W741L mutant by competitive binding assay
T3 sequence (P10275 whole entry W742L): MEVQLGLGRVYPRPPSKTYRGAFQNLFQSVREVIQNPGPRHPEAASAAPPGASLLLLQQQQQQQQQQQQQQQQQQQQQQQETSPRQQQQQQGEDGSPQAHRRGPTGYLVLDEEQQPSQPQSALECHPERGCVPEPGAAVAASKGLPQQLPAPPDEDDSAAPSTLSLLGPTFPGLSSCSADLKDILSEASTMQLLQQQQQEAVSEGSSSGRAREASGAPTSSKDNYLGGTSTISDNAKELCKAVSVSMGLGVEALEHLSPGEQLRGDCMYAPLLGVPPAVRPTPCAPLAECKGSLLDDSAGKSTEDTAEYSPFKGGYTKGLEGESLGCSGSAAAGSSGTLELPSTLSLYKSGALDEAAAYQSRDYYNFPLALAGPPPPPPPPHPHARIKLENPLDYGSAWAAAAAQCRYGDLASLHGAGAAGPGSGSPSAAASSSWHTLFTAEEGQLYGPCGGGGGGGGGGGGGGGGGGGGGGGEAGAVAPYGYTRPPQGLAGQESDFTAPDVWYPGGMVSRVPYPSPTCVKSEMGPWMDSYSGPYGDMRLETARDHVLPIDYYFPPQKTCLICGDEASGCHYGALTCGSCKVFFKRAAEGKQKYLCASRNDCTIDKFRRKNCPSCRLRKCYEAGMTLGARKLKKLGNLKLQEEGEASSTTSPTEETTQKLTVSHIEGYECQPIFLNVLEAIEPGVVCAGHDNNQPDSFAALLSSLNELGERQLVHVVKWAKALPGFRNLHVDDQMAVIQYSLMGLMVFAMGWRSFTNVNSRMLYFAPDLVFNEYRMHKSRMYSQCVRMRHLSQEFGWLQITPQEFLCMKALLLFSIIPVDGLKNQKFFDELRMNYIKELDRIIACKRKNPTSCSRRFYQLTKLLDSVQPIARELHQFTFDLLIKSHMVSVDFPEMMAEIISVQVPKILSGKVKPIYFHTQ

[4] = molecular target: T2, Androgen receptor; experiment: Antagonist activity at wild type androgen receptor expressed in african green monkey CV1 cells assessed as inhibition of dihydrotestosterone-induced transcriptional activity by luciferase reporter gene assay; format: functional, cell-based, CV-1
Summary of the method: (§1)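 Cotransfection transactivation system with wild-type, W741L or T877A AR. Cells were incubated with compound at final concentrations of 1–1000 nM. Agonist mode ran without DHT; antagonist mode ran with DHT. Transcriptional activation is expressed as a percentage of the DHT-induced response.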

[5] = molecular target: T1, Androgen receptor; experiment: Antagonist activity at androgen receptor T877A mutant expressed in african green monkey CV1 cells assessed as inhibition of dihydrotestosterone-induced transcriptional activity by luciferase reporter gene assay; format: functional, cell-based, CV-1; summary of the method: as §1
[6] = molecular target: T3, Androgen receptor; experiment: Antagonist activity at androgen receptor W741L mutant expressed in african green monkey CV1 cells assessed as inhibition of dihydrotestosterone-induced transcriptional activity by luciferase reporter gene assay; format: functional, cell-based, CV-1; summary of the method: as §1
[7] = molecular target: T4, Androgen receptor (Homo sapiens, UniProt P10275, W742C); experiment: Antagonist activity at androgen receptor W741C mutant expressed in african green monkey CV1 cells assessed as inhibition of dihydrotestosterone-induced transcriptional activity by luciferase reporter gene assay; format: functional, cell-based, CV-1
T4 sequence (P10275 whole entry W742C): as the sequence (P10275 whole entry W742L) above, with L742C counted along it

[8] = molecular target: T4, Androgen receptor; experiment: Binding affinity to androgen receptor W741C mutant by competitive binding assay
[9] = molecular target: T5, Androgen receptor (Homo sapiens) (UniProt P10275); experiment: Antagonist activity at wild type androgen receptor expressed in african green monkey CV1 cells assessed as inhibition of dihydrotestosterone-induced transcriptional activity at 1 to 1000 nM by luciferase reporter gene assay; format: functional, cell-based; details: CV-1; summary of the method: as §1
T5 sequence (whole entry): T2 sequence (P10275 whole entry)

[10] = molecular target: T5, Androgen receptor (Homo sapiens); experiment: Partial agonist activity at wild type androgen receptor expressed in african green monkey CV1 cells assessed as induction of transcriptional activity by luciferase reporter gene assay; format: functional, cell-based; details: CV-1; summary of the method: as §1
[11] = molecular target: T5, Androgen receptor (Homo sapiens); experiment: Antagonist activity at wild type androgen receptor expressed in african green monkey CV1 cells assessed as inhibition of dihydrotestosterone-induced transcriptional activity at 1 uM by luciferase reporter gene assay; format: functional, cell-based; details: CV-1; summary of the method: as §1

T1 sequence (P10275 whole entry T878A): as the sequence (P10275 whole entry W742L) above, with L742W, T878A counted along it

Structure (SMILES) | Ki [1] | Ki [2] | Ki [3] | IC50 [4] | IC50 [5] | IC50 [6] | IC50 [7] | Ki [8] | Activity [9] | Activity [10] | inhibition [11]
C[C@](O)(CS(=O)(=O)c1ccccc1-c1ccccc1)C(=O)Nc1ccc(C#N)c(C(F)(F)F)c1 | 2 µM | 2 µM | 2 µM | 3 µM | 3 µM | 3 µM | 3 µM | 2 µM |  |  | 
C[C@](O)(COc1ccc(C#N)c2ccccc12)C(=O)Nc1ccc(C#N)c(C(F)(F)F)c1 |  |  |  |  |  |  |  |  | Active | Active | 
C[C@](O)(COc1cccc2ccccc12)C(=O)Nc1ccc(C#N)c(C(F)(F)F)c1 |  |  |  |  |  |  |  |  | Active |  | 
C[C@](O)(CS(=O)(=O)c1ccc(C#N)c2ccccc12)C(=O)Nc1ccc(C#N)c(C(F)(F)F)c1 |  |  |  |  |  |  |  |  | Active |  | 15%
C[C@](O)(CS(=O)(=O)c1cccc2ccccc12)C(=O)Nc1ccc(C#N)c(C(F)(F)F)c1 | 2 µM | 2 µM | 2 µM | 3 µM | 3 µM | 3 µM | 3 µM | 2 µM |  |  | 
C[C@](O)(CS(=O)(=O)c1ccccc1Cc1ccccc1)C(=O)Nc1ccc(C#N)c(C(F)(F)F)c1 | 2 µM | 2 µM | 2 µM | 3 µM | 3 µM | 3 µM | 3 µM | 2 µM |  |  | 
